Reference: ChEMBL document CHEMBL4330095, “Development of an anti-hepatitis B virus (HBV) agent through the structure-activity relationship of the interferon-like small compound CDM-3008” (Bioorg Med Chem, 2019)
pIC50: −log10 of the molar value. Values after ≈ are worked out from the molar mass of the structure shown. Active and inactive are the calls of the source. The calls are words filed in the database; no cut-off is given here.

Legend:
Hepatitis C virus = experiment: Antiviral activity against HCV infected in human R6FLR-N replicon cells assessed as reduction in viral replication at 30 uM after 3 days by luciferase reporter gene assay; format: functional, Hepacivirus hominis; parameters: scale not given: the % may be the effect or the level left
Procedure, shortened: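 R6FLR-N replicon cells, 3 × 10⁴ cells/well, grown in DMEM with 10% FBS and 500 μg/ml G418; compound added after 1 day, then 3 days of incubation. Luciferase read by Steady-Glo; percent inhibition at 30 μM expressed against DMSO control, mean of n = 2.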

[1] = Cytotoxicity against human […] cells harboring R6FLR-N replicons after 3 days by XTT assay; format: cell-based; parameters: concentration or dose not given beside the values; conditions: 72 h
Procedure, shortened: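 Replicon cells seeded at 3 × 10⁴ cells/well and exposed to compound for 3 days; viability by XTT. Values given as percent at 30 μM against DMSO control, mean of n = 2.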

[2] = Solubility of the compound by HPLC-UV analysis; format: physicochemical
Procedure, shortened: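 Dissolved compound solution injected into HPLC and peak area read by UV at 254 nm; concentration derived from a previously determined calibration curve.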

[3] = (§1) Antiviral activity against HBV genotype C infected in primary human hepatocytes PXB cells assessed as inhibition of viral DNA level after 14 days by qPCR analysis; format: functional, cell-based; conditions: Hepatitis B virus, 336 h
Procedure, shortened: (§2)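 PXB cells (primary human hepatocytes from humanized-liver chimeric mice) in dHCGM, 37 °C, 5% CO2; infected with HBV C_AT at 3 genome equivalents/cell while treated with 0.01–10 μM compound; after 1 day, compound-containing medium exchanged every 3 or 4 days for 14 days. Cellular DNA purified and quantified, HBV DNA by qPCR; mean ± SE, n = 3.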

Hepatocyte = experiment: Cytotoxicity against human primary hepatocytes PXB cells assessed as decrease in cell viability by RealTime-Glo MT assay; format: cell-based
Procedure, shortened: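 Viability read by RealTime-Glo MT in HBV C_AT-infected PXB cells (3 genome equivalents/cell) given 0.01–10 μM compound from infection onward, with compound-containing medium exchanged every 3 or 4 days over 14 days; mean ± SE, n = 3.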

Homo sapiens = organism: Homo sapiens; experiment: Induction of IFN-stimulated gene expression response in human JHH7 cells assessed as upregulation of OAS1 mRNA expression at 3 to 30 uM after 3 days by qPCR analysis; format: functional, cell-based
Procedure, shortened: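 JHH-7 hepatoma cells in DMEM with 10% FBS, 37 °C, 5% CO2, exposed to 3 and 30 μM compound for 3 days. Total RNA purified and its concentration measured by UV spectrophotometry before OAS-1 mRNA measurement; mean ± SE, n = 3.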

HBV genotype C [4] = experiment: as §1; format: functional, cell-based; procedure, shortened: as §2
[5] = Half life in mouse liver microsomes at 29 umol/L preincubated for 5 mins followed by NADPH addition measured after 120 mins by HPLC analysis; format: ADME, Microsome
Procedure, shortened: (§3)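 Compound (29 μmol/L, as added) combined with mouse or human liver microsomes (20 mg/mL stock), preincubated 5 min at 37 °C, then NADPH regenerating system added and incubated 0, 30, 60 or 120 min at 37 °C. Aliquots quenched in ice-cold MeOH, internal standard added, centrifuged; remaining compound quantified by HPLC against a calibration curve.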

[6] = Half life in human liver microsomes at 29 umol/L preincubated for 5 mins followed by NADPH addition measured after 120 mins by HPLC analysis; format: ADME, Microsome; procedure, shortened: as §3
HBV genotype C [7] = experiment: Antiviral activity against HBV genotype C infected in primary human hepatocytes PXB cells assessed as inhibition of viral DNA level at 0.32 to 32 uM incubated for 7 days by qPCR analysis; format: functional, cell-based
Procedure, shortened: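 PXB cells in dHCGM infected with HBV C_AT, 3 genome equivalents/cell; medium exchanged every 3 or 4 days. After 28 days of infection, cells treated with the indicated concentrations for 7 days, pegylated IFNα2a run alongside. Cellular DNA purified and quantified, then HBV DNA measured by qPCR; mean ± SE, n = 3.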

solubility [2] [µg/mL] | half-life at 29 µM [5] [min] | half-life at 29 µM [6] [min] | Compound | Activity (Hepatitis C virus) | Activity [1] [%] | pIC50 [3] | Activity (Hepatocyte) | Activity (Homo sapiens) | Activity (HBV genotype C [4]) | Activity (HBV genotype C [7])
< 100 |  |  | O=C(Nc1ccccn1)c1cn2c(ccc3c(C(F)(F)F)cc(C(F)(F)F)nc32)n1 | 2.6% | 1.6 |  |  |  |  | 
> 30000 |  |  | Cl.NCCOc1cc(C(F)(F)F)c2ccc3nc(C(=O)Nc4ccncc4)cn3c2n1 | 78.2% | 51.8 |  |  |  | inactive | 
> 30000 | > 120 | > 120 | Cl.O=C(NC1CCNCC1)c1cn2c(ccc3c(C(F)(F)F)cc(C(F)(F)F)nc32)n1 | 90.7% | 58.6 | 5.08 | Non-Toxic | inactive |  | 
< 100 |  |  | O=C(Nc1cccnc1)c1cn2c(ccc3c(C(F)(F)F)cc(C(F)(F)F)nc32)n1 | 63.6% | 6.9 |  |  |  |  | 

Second part, the compound before the results:

Compound | solubility [2] [µg/mL] | half-life at 29 µM [5] [min] | half-life at 29 µM [6] [min] | Activity (Hepatitis C virus) | Activity [1] [%] | pIC50 [3] | Activity (Hepatocyte) | Activity (Homo sapiens) | Activity (HBV genotype C [4]) | Activity (HBV genotype C [7])
Cl.NCCOc1cc(C(F)(F)F)c2ccc3nc(-c4nnco4)cn3c2n1 | 19800 |  |  | 28.1% | 5.7 | 5.00 | Non-Toxic | Active |  | 
CCCc1nnc(-c2cn3c(ccc4c(C(F)(F)F)cc(C(F)(F)F)nc43)n2)o1 |  |  |  | 15.3% | 8.5 |  |  |  |  | 
Cc1nnc(-c2cn3c(ccc4c(C(F)(F)F)cc(C(F)(F)F)nc43)n2)o1 |  |  |  | 89.8% | 4.3 |  |  |  |  | 
FC(F)(F)c1cc(C(F)(F)F)c2ccc3nc(-c4nnco4)cn3c2n1 | 920 (≈ 2470 µM) | 58.2 | 34.1 | 90.1 - 92.1% | 3.1 |  |  | Active |  | Active
COCc1nnc(-c2cn3c(ccc4c(C(F)(F)F)cc(C(F)(F)F)nc43)n2)o1 |  |  |  | 4.8% | -2.5 |  |  |  |  | 
OCc1nnc(-c2cn3c(ccc4c(C(F)(F)F)cc(C(F)(F)F)nc43)n2)o1 |  |  |  | 12% | -7.4 |  |  |  |  | 
O=C(c1cn2c(ccc3c(C(F)(F)F)cc(C(F)(F)F)nc32)n1)N1CCNCC1 |  |  |  |  |  |  |  |  | Active | 
O=C(Nc1ccncc1)c1cn2c(ccc3c(C(F)(F)F)cc(C(F)(F)F)nc32)n1 | < 100 |  |  | 40.1% | 4.2 |  |  |  |  | 
